Source: ChEMBL document CHEMBL4411315, “Discovery of Novel Dual Histone Deacetylase and Mammalian Target of Rapamycin Target Inhibitors as a Promising Strategy for Cancer Therapy” (J Med Chem, 2019)
Active and inactive are the calls of the source. No cut-off for these calls is given here.

Columns and labels:
[1] = system: MM1.S; test: Cell cycle arrest in human MM1S cells assessed as accumulation at G0/G1 phase at 5 nM after 24 hrs by propidium iodide/RNase staining-based FACS analysis (reference value: 49.22%); assay type: functional
[2] = system: MM1.S; test: Induction of apoptosis in human MM1S cells assessed as late apoptotic cells at 80 nM after 48 hrs by Annexin V-FITC/propidium iodide staining-based flow cytometric analysis (reference value: 0.42%); assay type: functional
[3] = biological target: T1, Serine/threonine-protein kinase mTOR (Homo sapiens, UniProt P42345); test: Inhibition of mTOR in human MV4-11 cells assessed as decrease in Akt phosphorylation at S473 residues at 0.01 to 10 uM after 24 hrs by Western blot analysis; assay type: cell-based
How it was run: (§1)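 Treatment of MV4-11 cells lasted 24 h at 0.01, 0.1, 1 and 10 μM. Lysis in RIPA buffer and BCA quantitation, then 30 μg protein by SDS-PAGE, PVDF transfer, 5% milk block, primary antibody overnight at 4 °C, HRP secondary 1 h and ECL detection. p-p70S6K (T389), p-4EBP1 (S65), p-Akt (S473) and p-ERK were probed.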

[4] = system: MV4-11; test: Cell cycle arrest in human MV4-11 cells assessed as accumulation at S phase at 2.5 nM after 24 hrs by propidium iodide/RNase staining-based FACS analysis (reference value: 36.42%); assay type: functional
[5] = biological target: T1, Serine/threonine-protein kinase mTOR; test: Inhibition of mTOR in human MV4-11 cells assessed as decrease in p70S6K phosphorylation at Thr 389 residues at 0.01 to 10 uM after 24 hrs by Western blot analysis; assay type: cell-based; how it was run: as §1
[6] = biological target: Histone deacetylase 8 (Homo sapiens, UniProt Q9BY41); test: Inhibition of recombinant full length C-terminal His-tagged human HDAC8 expressed in baculovirus expression system using Ac-peptide-AMC as substrate preincubated for 15 mins followed by substrate addition and measured after 1 hr by fluorescence assay
[7] = system: MM1.S; test: Induction of apoptosis in human MM1S cells assessed as viable cells at 10 nM after 48 hrs by Annexin V-FITC/propidium iodide staining-based flow cytometric analysis (reference value: 98.9%); assay type: functional; conditions: read-out: Activity
[8] = system: MM1.S; test: Cell cycle arrest in human MM1S cells assessed as accumulation at G2/M phase at 2.5 nM after 24 hrs by propidium iodide/RNase staining-based FACS analysis (reference value: 26.29%); assay type: functional
[9] = system: MM1.S; test: Cell cycle arrest in human MM1S cells assessed as accumulation at G0/G1 phase at 1.25 nM after 24 hrs by propidium iodide/RNase staining-based FACS analysis (reference value: 49.22%); assay type: functional
[10] = system: MM1.S; test: Induction of apoptosis in human MM1S cells assessed as early apoptotic cells at 320 nM after 48 hrs by Annexin V-FITC/propidium iodide staining-based flow cytometric analysis (reference value: 0.38%); assay type: functional
[11] = system: MM1.S; test: Induction of apoptosis in human MM1S cells assessed as late apoptotic cells at 20 nM after 48 hrs by Annexin V-FITC/propidium iodide staining-based flow cytometric analysis (reference value: 0.42%); assay type: functional
[12] = system: MV4-11; test: Cell cycle arrest in human MV4-11 cells assessed as accumulation at S phase at 5 nM after 24 hrs by propidium iodide/RNase staining-based FACS analysis (reference value: 36.42%); assay type: functional
[13] = system: MV4-11; test: Induction of apoptosis in human MV4-11 cells assessed as necrotic cells at 320 nM after 48 hrs by Annexin V-FITC/propidium iodide staining-based flow cytometric analysis (reference value: 0.17%); assay type: functional
[14] = system: MV4-11; test: Antitumor activity against human MV4-11 cells xenografted in NOD/SCID mouse assessed as tumor growth inhibition at 10 mg/kg, iv administered every 2 days for 6 days and measured every 2 days post last dose by caliper method relative to control; assay type: functional; conditions: MV4-11, iv, read-out: TGI
How it was run: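 Female NOD/SCID mice aged 5-6 weeks received 10^7 MV4-11 cells in 100 μL serum-free IMDM s.c. into the right flank. At 100-200 mm3 the mice were randomized, 6 per group. Dosing was i.v. at 10 mg/kg every 2 days, in saline with 2.5% DMSO and 10% cyclodextrin at pH 9. Tumours were measured by caliper every 2 days, with volume = length × width² × 0.5, and were weighed at sacrifice.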

[15] = system: MV4-11; test: Induction of apoptosis in human MV4-11 cells assessed as viable cells at 10 nM after 48 hrs by Annexin V-FITC/propidium iodide staining-based flow cytometric analysis (reference value: 84.1%); assay type: functional; conditions: MV4-11, 48 h, read-out: Activity
[16] = system: MM1.S; test: Antiproliferative activity against human MM1S cells after 72 hrs by MTT assay; assay type: functional, cell-based
[17] = system: OCI-AML2; test: Antiproliferative activity against human OCI-AML2 cells after 72 hrs by MTT assay; assay type: functional, cell-based; conditions: OCI-AML2, 72 h
[18] = system: MV4-11; test: Cell cycle arrest in human MV4-11 cells assessed as accumulation at G0/G1 phase at 2.5 nM after 24 hrs by propidium iodide/RNase staining-based FACS analysis (reference value: 44.79%); assay type: functional
[19] = system: MM1.S; test: Antitumor activity against human MM1S cells xenografted in NOD/SCID mouse assessed as tumor growth inhibition at 10 mg/kg, iv administered every 2 days for 5 days and measured every 2 days post last dose by caliper method relative to control; assay type: functional; conditions: read-out: TGI
How it was run: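 MM1S xenografts were made with 10^7 cells in 100 μL serum-free RPMI 1640, injected s.c. into the right flank of female NOD/SCID mice aged 5-6 weeks. Mice were randomized at 100-200 mm3, 6 per group. Dosing was i.v. every 2 days in saline with 2.5% DMSO and 10% cyclodextrin at pH 9. Tumours were measured by caliper every 2 days (volume = length × width² × 0.5) and weighed at the end.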

[20] = system: MM1.S; test: Induction of apoptosis in human MM1S cells assessed as necrotic cells at 20 nM after 48 hrs by Annexin V-FITC/propidium iodide staining-based flow cytometric analysis (reference value: 0.32%); assay type: functional
[21] = Toxicity against NOD/SCID mouse xenografted with human MM1S cells assessed as effect on body weight at 20 mg/kg, iv administered every 2 days for 5 days; assay type: organism-based; conditions: in vivo
How it was run: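 Female NOD/SCID mice, 5-6 weeks old, received 10^7 MM1S cells in 100 μL serum-free RPMI 1640 s.c. into the right flank. At 100-200 mm3 tumours they were randomised, 6 mice per group. Tumours were measured by caliper every 2 days. At the end, tumours were excised and weighed. Survivors are reported per group.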

[22] = biological target: Histone deacetylase 5 (Homo sapiens, UniProt Q9UQL6); test: Inhibition of recombinant full length N-terminal GST-tagged human HDAC5 expressed in baculovirus expression system using Ac-peptide-AMC as substrate preincubated for 15 mins followed by substrate addition and measured after 1 hr by fluorescence assay
[23] = system: MV4-11; test: Induction of apoptosis in human MV4-11 cells assessed as late apoptotic cells at 160 nM after 48 hrs by Annexin V-FITC/propidium iodide staining-based flow cytometric analysis (reference value: 5.03%); assay type: functional
[24] = system: MV4-11; test: Cell cycle arrest in human MV4-11 cells assessed as accumulation at S phase at 1.25 nM after 24 hrs by propidium iodide/RNase staining-based FACS analysis (reference value: 36.42%); assay type: functional

Sequence of Histone deacetylase 8 (Q9BY41 whole entry): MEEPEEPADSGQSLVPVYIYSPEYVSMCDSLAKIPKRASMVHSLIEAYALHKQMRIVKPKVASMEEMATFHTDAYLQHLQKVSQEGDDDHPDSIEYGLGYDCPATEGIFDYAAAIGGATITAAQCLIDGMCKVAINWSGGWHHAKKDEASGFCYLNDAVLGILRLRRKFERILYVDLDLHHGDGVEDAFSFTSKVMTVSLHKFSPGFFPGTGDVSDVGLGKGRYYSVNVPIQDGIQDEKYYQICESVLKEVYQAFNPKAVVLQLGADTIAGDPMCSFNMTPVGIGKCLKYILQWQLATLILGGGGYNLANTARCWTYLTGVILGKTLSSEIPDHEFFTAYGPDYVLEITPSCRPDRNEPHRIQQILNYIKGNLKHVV
Sequence of Histone deacetylase 5 (Q9UQL6 whole entry): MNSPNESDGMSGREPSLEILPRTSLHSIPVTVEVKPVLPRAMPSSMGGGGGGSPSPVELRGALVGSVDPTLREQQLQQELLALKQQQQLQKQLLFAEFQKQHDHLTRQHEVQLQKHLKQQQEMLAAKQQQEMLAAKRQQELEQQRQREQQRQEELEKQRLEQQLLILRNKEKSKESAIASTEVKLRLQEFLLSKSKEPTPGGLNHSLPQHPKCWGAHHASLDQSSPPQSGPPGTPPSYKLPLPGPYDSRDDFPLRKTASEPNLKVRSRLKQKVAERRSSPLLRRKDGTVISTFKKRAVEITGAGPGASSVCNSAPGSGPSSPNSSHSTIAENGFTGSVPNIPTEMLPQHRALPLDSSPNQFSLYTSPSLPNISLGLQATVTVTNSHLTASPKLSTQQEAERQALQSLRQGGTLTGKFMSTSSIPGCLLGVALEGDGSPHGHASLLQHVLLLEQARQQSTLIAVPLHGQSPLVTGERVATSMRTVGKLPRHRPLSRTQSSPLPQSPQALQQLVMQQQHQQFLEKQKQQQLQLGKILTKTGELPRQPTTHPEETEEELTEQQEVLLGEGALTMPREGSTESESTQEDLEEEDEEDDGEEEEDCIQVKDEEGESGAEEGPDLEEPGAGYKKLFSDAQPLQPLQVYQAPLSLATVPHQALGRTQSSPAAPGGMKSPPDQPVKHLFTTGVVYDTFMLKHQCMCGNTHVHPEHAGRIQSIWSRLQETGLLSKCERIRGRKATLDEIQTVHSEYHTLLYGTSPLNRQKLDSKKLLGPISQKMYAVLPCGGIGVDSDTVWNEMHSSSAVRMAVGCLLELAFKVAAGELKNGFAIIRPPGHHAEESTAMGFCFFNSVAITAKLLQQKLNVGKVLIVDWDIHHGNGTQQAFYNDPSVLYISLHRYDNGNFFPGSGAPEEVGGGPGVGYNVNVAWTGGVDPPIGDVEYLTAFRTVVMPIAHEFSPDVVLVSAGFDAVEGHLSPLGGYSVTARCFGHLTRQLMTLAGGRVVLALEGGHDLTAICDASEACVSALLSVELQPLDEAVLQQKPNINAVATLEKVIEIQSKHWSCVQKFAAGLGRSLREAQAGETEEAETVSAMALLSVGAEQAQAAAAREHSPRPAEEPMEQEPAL

C[C@@H]1CN(C(=O)Nc2ccc(-c3nc(N4CCOCC4)c4cnn(CCCCCCC(=O)NO)c4n3)cc2)CCO1
Activity [1]: 57.95%
Activity [2]: 40.5%
inhibition [3]: Active
Activity [4]: 33.77%
inhibition [5]: Active
IC50 [6]: 1.28 nM
viability at 0.01 µM [7]: 95.1%
Activity [8]: 25.8%
Activity [9]: 53.85%
Activity [10]: 32.2%
Activity [11]: 4.78%
Activity [12]: 21.32%
Activity [13]: 1.62%
inhibition in vivo at 10 mg/kg [14]: 53.1%
viability at 0.01 µM [15]: 75.2%
IC50 [16]: 7.3 nM
IC50 [17]: 9.01 nM
Activity [18]: 48.03%
inhibition in vivo at 10 mg/kg [19]: 48.1%
Activity [20]: 1.05%
Activity [21]: Non-Toxic
IC50 [22]: > 1000 nM
Activity [23]: 61.9%
Activity [24]: 34.16%
